Rows were chosen to be rich in hits. Some 1.9% of all compounds tested hit in one or more screens of this group.
UCH37 DUB inh: inhibitors of human UCH37 deubiquitinase, primary screen, biochemical, Ub-AMC cleavage, fluorescence | Ubiquitin carboxyl-terminal hydrolase isozyme L5 (Homo sapiens), Q9Y5K5 | purified proteasome/UCH37 | inhibition, % (no concentration beside the values) | 330,000 tested, 0.33% active | AID 588478, 2011;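 active means mean inhibition over replicate wells above about 20%, limit read from the data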;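 further: 0% = compound-free wells with enzyme and 100% = wells lacking proteasome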
Target sequence (Q9Y5K5 whole entry, looked up): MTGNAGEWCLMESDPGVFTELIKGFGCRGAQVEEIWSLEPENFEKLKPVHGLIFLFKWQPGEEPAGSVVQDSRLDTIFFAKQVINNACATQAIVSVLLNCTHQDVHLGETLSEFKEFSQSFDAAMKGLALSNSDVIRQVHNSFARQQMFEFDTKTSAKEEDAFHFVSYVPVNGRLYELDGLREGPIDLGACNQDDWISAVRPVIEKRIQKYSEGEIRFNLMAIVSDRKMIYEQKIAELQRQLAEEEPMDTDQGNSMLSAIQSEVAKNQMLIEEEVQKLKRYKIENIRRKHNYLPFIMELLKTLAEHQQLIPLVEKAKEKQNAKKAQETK
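Material: human UCH37 enzyme supplied as purified proteasome complex / Amount: 0.15 nM proteasome as dispensed / Buffer or medium: pH 7.4 Tris-HCl (50 mM) with ovalbumin, ATP-MgCl2, DTT / Times: preincubation 30 min, reaction 25 min, room temperature / Technique: AMC fluorescence from Ub-AMC cleavage, excitation 355 nm, emission 460 nm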
PG9 Ab binder: binders of HIV-1 gp120 antibody PG9, primary screen, biochemical, TR-FRET; HIV-1 gp120 / PG9 antibody interaction; TR-FRET gp120-PG9 antibody binding; inhibition, % at 6.7 µM; 360,000 tested, 0.43% active; AID 624416, 2012; in the data active means inhibition above about 8.5%
Rce1 inh: yeast Rce1p protease inhibitors, primary screen, biochemical, fluorescence, cell-free homogeneous; CAAX prenyl protease 2 (Saccharomyces cerevisiae (strain ATCC 204508 / S288c)), Q03530; yeast membranes, quenched prenylated peptide cleavage fluorescence; calls only; 290,000 tested, 0.27% active;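 active means fall in fluorescence gain of 50% or more versus controls, with final raw signal at or below 3038400; inconclusive means same 50% fall but final raw signal above 3038400; inactive means fall in fluorescence gain under 50%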;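 further: plate controls were neutral control wells for no effect and wells lacking membranes for full effect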
Target sequence (Q03530 whole entry, looked up): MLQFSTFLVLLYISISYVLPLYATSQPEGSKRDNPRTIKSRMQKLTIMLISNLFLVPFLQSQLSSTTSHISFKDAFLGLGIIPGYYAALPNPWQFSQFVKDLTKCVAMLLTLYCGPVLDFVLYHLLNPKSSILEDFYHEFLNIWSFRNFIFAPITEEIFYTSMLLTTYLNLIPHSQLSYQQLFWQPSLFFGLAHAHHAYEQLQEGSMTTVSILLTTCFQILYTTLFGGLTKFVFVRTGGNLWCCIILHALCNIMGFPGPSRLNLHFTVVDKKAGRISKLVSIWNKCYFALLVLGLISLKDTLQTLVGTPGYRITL
MIN6 prolif: inducers of MIN6 beta-cell proliferation, primary screen, ATP luminescence, uHTS | MIN6 cells proliferation, ATPlite luminescence, 48 h; cells starved in 0.2% serum; 100% = growth in 10% serum | proliferation, % at 10 µM | 330,000 tested, 0.29% active | AID 2380, 2010;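 active means compounds whose signal lies at least 3.5 SD above the mean of all wells on their plate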;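 further: 0% = DMSO-treated cells in low-serum medium and 100% = 10% serum control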
CR mimetic SO: reduction of superoxide in aged yeast, primary screen, HTS | S. cerevisiae aged cells, superoxide DHE fluorescence; hits give low values | superoxide response (% of plate mean), % at 10 µM | 330,000 tested, 0.18% active | AID 2690, 2010;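 active means superoxide response under a set limit, about three screen SD below normal, cut at about 65% in these data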;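 further: yeast aged for seven days with compound at 30 °C before DHE staining; 100% = average MFI of all compound-treated wells on the plate with controls excluded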
NR1D1 modulator: modulators of Rev-erb alpha DNA binding, primary screen, biochemical, FITC-DNA, fluorescence polarization, uHTS; Rev-erbα–FITC-DNA binding, 90 min; activity, % at 10 µM; 370,000 tested, 0.79% active; Nuclear receptor subfamily 1 group D member 1 (Homo sapiens), P20393; AID 1259318, 2017;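 active means activity above about 14%, limit read from the data; passing the limit was not always enough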;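 further: 0% = DMSO wells with 35 nM protein and 100% = DMSO wells with 750 nM protein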
* = called active by the depositor; i = inactive; ? = inconclusive; / = no result given; + = active, no number.

SMILES	UCH37 DUB inh	PG9 Ab binder	Rce1 inh	MIN6 prolif	CR mimetic SO	NR1D1 modulator
N#C/C(=N\Nc1cccc([N+](=O)[O-])c1)C(=O)c1ccc(Br)cc1	/	0	i	-7	98	3
Cc1ccc(-c2nn3c(-c4ccco4)nnc3c3ccccc23)cc1S(=O)(=O)NCC1CCCO1 (centres undefined)	-45	2	i	-2	123	17
CCNC(=S)N/N=C/c1cn(Cc2ccccc2F)c2ccccc12	/	-5	i	-6	78	-9
Cc1cc(C)c2nc(N(CCCN(C)C)C(=O)c3ccc4c(c3)CCCC4)sc2c1	2	-1	+	-7	105	6
O=C(c1ccncc1)N1CCN(c2ccc(F)cc2)CC1	1	-3	i	0	95	-4
O=C(COC(=O)c1ccc(Cl)cc1O)Nc1cccnc1Cl	-2	1	i	0	111	3
O=C(c1ccccc1)C1C(=O)c2ccccc2C1=O	31*	3	i	-3	135	1
Nc1nc2c(ncn2COC(CO)CO)c(=O)[nH]1	1	0	+	0	112	3
O=C1CSC(c2cn(-c3ccccc3)nc2-c2cc3ccccc3oc2=O)N1Cc1ccco1 (centres undefined)	-141	1	+	0	98	-4
CCOC(=O)c1c(NC(=O)COc2ccccc2F)sc2c1CC(C)(C)NC2(C)C	5	0	+	-7	100	13
CCOC(=O)c1nc2cc3n(c(C)c-2c1C)C(C)C(CC)=C3C (centres undefined)	-186	2	+	-3	90	-7
O=C(Nc1cccc(O)c1)c1cc(-c2cccs2)on1	4	-1	i	-4	82	1
Nc1nc(N2CCN(C(=O)c3ccco3)CC2)nc2ccccc12	-213	0	+	-2	114	-1
COCCn1cnc2c(c1=O)c1nc3ccccc3nc1n2N=Cc1ccco1	2	/	/	/	/	/
CCCC(=O)OCC(=O)Nc1ccccc1C#N	1	0	i	-4	94	1
COc1cc(/C=C2/C(=O)NN(c3ccc(Cl)c(Cl)c3)C2=O)cc([N+](=O)[O-])c1O	22*	-5	i	/	107	-5
COc1ccccc1C1CCN(C(=O)c2ccccc2)CC1	2	-3	i	0	96	-1
COc1ccc(CNC(=O)CCCn2c(SCC#N)nc3cc4c(cc3c2=O)OCO4)cc1	1	0	/	5	108	-3
COc1ccc(-c2nc(-c3ccccn3)ncc2S(C)(=O)=O)cc1	6	-1	/	2	93	-3
COc1ccc(C2C3=C(CC(C)(C)CC3=O)Nc3n[nH]c(C)c32)cc1 (centres undefined)	-49	-1	+	5	109	-1
CN1C(=O)N(C)C2(c3ccccc3)Nn3c(sc(=Cc4ccccc4F)c3=O)=NC12c1ccccc1 (centres undefined)	0	/	/	/	/	/
Cc1cccc2[nH]c3c(N4CCC5(CC4)OCCO5)ncnc3c12	-140	-1	+	-1	96	-3
CC1Cc2cc(/C(O)=C3/C(=O)C(=O)N(CCN4CCOCC4)C3c3cccc(Cl)c3)ccc2O1 (centres undefined)	2	11*	i	1	87	-6
CN(C)c1ccc(/C=N/NC(=O)c2cc(-c3ccc4c(c3)OCO4)n[nH]2)cc1	/	0	i	-1	107	-1
O=C(O)CCN1C(=O)/C(=C\c2ccc(-c3nc4ccccc4s3)o2)SC1=S	92*	/	i	-5	161	/
SMILES	UCH37 DUB inh	PG9 Ab binder	Rce1 inh	MIN6 prolif	CR mimetic SO	NR1D1 modulator
Cn1c(CN2CCOCC2)c(C#N)c2ccccc21	1	-4	+	-2	122	-1
Oc1ccc(C=NNc2nccnc2Cl)cc1	12	/	/	/	/	/
CC(=O)Nc1sc(C)c(C)c1C(=O)OCC(=O)NCc1ccccc1	-22	2	/	7	/	3
CCCCOC(=O)Nc1nc(C)c(C(=O)OCC)s1	/	0	+	-3	77	0
COc1cccc(-c2cc(C(=O)N3CCc4ccccc4C3)no2)c1	22*	-1	i	-4	128	1
CC(=NNC(=O)Cc1cccn1C)c1ccc2ccccc2c1	0	/	/	/	/	/
Cc1c(/C(O)=C2/C(=O)C(=O)N(CCN3CCOCC3)C2c2cccnc2)cnn1-c1ccccc1 (centres undefined)	22*	0	i	4	112	-2
COc1ccc(NCC(=O)NN=C2CCCC(C)C2)cc1 (centres undefined)	6	/	/	/	/	/
C#CCOCCOCCOCCNc1nc(N2CCOCC2)nc(N2CCN(C(=O)[C@H](Cc3cc4ccccc4[nH]3)n3cc([C@@H](N)Cc4ccc(O)cc4)nn3)CC2)n1	23*	1	i	1	105	-2
COc1ccc(C(=O)c2c3ccc(C(F)(F)F)cc3[n+]([O-])n2CCCC(N)=O)cc1	3	-3	i	-3	93	-2
CC1=C(C(=O)N2CCOCC2)C(c2ccccc2F)C2=C(CC(C)(C)CC2=O)N1 (centres undefined)	-360	1	+	-2	100	7
CCn1cc(/C=C(\NC(=O)c2ccccc2Cl)C(=O)N2CCN(C)CC2)c2ccccc21	8	-3	i	-2	/	-9
CCOC(=O)Nc1nnc(CCc2ccccc2)s1	1	1	i	2	96	3
COc1ccc(C2CC(c3cccs3)=NN2c2ccc(C=O)cc2)cc1 (centres undefined)	-135	-1	+	/	133	2
COc1ccccc1NS(=O)(=O)c1cccc(C(=O)NN=Cc2ccccc2OCC(=O)O)c1	3	/	/	/	/	/
O=S(=O)(c1ccccc1)c1nc(-c2ccco2)oc1N1CCCCC1	1	-1	+	0	88	4
CSc1nc2c(cc1C#N)CCC2	1	0	i	-1	97	2
CSc1ccc(C(=O)C2CCCN(C(=O)c3cccnc3SC)C2)cc1 (centres undefined)	5	-1	+	1	92	0
COc1ccccc1C=NNC(=O)CC(=O)NCc1cccnc1	0	/	/	/	/	/
CCOC(=O)N1CCC(n2c(SCC(=O)NCCC3=CCCCC3)nc3ccccc3c2=O)CC1	24*	1	i	-5	103	5
c1ccc2c(-c3cn4ccccc4n3)c[nH]c2c1	-348	/	+	-1	95	/
